The source of these data is ChEMBL document CHEMBL1909601, “Synthesis and structure-activity relationship studies of dihydronaphthyridinediones as a novel structural class of potent and selective PDE7 inhibitors” (Bioorg Med Chem Lett, 2011).

Experiment [1] has as its target 3',5'-cyclic-AMP phosphodiesterase 4A (Homo sapiens, UniProt P27815). The experiment in a line: Inhibition of human recombinant PDE4A4 expressed in baculovirus infected insect Sf21 cells after 30 mins by scintillation proximity assay. An outline of the steps:
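Full-length human recombinant enzyme expressed in baculovirus-infected Sf21 cells. Scintillation proximity assay with 500 nM [3H]-cAMP substrate in 80 mM Tris/10 mM MgSO4, pH 7.4. Incubated 30 min at 37 °C, then SPA beads added and plates counted. Background taken in presence of 10 µM rolipram. IC50 reported.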

The target in experiment [2] is High affinity 3',5'-cyclic-AMP phosphodiesterase 7A (Homo sapiens, UniProt Q13946). The experiment in a line: Inhibition of human recombinant PDE7A1 expressed in baculovirus infected insect Sf21 cells after 30 mins by scintillation proximity assay. In short, it runs like this:
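Full-length human recombinant PDE7A1 produced in baculovirus-infected Sf21 cells. SPA read-out with [3H]-cAMP at 20 nM in 80 mM Tris/10 mM MgSO4, pH 7.4. Reaction run 30 min at 37 °C before bead addition and scintillation counting. Background measured without enzyme. IC50 derived.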
In general terms: In a scintillation proximity assay essentially only radioactivity close to the scintillant gives light.

The species entered for experiment [3] is Homo sapiens. As to the kind of experiment: Selectivity ratio of IC50 for human recombinant PDE4A4 to IC50 for human recombinant PDE7A1. An outline of the steps:
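Ratio of IC50 values for the two enzymes. PDE4A4 run at 500 nM [3H]-cAMP with a 10 µM rolipram background; PDE7A1 run at 20 nM [3H]-cAMP with a no-enzyme background. Both used full-length human enzymes from Sf21 cells, 30 min at 37 °C, pH 7.4 Tris/MgSO4, SPA read-out.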

Bounds are passed on as bounds.

Sequence of High affinity 3',5'-cyclic-AMP phosphodiesterase 7A (Q13946 whole entry): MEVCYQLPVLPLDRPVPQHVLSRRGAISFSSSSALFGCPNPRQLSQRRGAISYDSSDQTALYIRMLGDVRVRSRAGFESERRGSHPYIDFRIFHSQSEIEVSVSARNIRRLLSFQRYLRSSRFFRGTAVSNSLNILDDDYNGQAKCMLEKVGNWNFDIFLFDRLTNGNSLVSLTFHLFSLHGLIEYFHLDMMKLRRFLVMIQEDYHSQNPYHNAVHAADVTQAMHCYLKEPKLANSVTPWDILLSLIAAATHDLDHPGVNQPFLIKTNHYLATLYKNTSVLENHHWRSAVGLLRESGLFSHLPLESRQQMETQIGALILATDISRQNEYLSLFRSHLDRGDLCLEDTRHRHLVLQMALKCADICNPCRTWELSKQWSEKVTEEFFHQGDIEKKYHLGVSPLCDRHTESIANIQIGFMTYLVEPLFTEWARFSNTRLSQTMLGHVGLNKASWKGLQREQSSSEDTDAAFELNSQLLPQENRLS
Sequence of 3',5'-cyclic-AMP phosphodiesterase 4A (P27815 whole entry): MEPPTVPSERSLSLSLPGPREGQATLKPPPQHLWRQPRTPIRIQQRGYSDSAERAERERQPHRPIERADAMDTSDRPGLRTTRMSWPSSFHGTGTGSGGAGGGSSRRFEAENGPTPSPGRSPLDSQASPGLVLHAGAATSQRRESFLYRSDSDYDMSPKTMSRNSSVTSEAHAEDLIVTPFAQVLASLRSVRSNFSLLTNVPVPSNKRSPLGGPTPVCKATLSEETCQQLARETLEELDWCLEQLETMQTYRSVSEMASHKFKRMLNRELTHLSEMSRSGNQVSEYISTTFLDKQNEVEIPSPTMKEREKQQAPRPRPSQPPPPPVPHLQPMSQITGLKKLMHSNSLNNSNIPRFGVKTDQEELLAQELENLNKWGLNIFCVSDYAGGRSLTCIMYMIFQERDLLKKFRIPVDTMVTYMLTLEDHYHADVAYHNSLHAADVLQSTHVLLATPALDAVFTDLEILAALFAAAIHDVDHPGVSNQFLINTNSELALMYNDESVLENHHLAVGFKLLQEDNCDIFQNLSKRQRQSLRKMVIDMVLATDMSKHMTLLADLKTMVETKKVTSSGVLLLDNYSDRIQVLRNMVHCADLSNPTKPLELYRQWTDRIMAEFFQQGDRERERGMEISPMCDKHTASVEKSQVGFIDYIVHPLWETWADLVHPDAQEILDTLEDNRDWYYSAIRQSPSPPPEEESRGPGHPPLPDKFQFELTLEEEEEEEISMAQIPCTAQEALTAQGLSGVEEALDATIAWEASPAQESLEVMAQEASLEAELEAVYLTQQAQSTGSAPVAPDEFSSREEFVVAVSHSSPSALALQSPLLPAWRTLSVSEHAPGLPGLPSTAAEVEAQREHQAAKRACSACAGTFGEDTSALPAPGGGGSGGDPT

A word on the IC50: it is the concentration that inhibits the measured activity by half. `COc1cc(NC(=O)c2cn(Cc3c(F)cccc3F)c3ccc(=O)[nH]c3c2=O)cc(OC)c1OC`: the concentration for half-maximal inhibition (IC50) in experiment [1] was determined as 516 nM; in experiment [2], 18 nM.
In the same order, the values of `Nc1ccc(NC(=O)c2cn(Cc3c(F)cccc3F)c3ccc(=O)[nH]c3c2=O)cc1` are 477 nM and 104 nM.
Regarding `NS(=O)(=O)c1ccc(NC(=O)c2cn(Cc3c(F)cccc3Cl)c3ccc(=O)[nH]c3c2=O)cc1`, the values for the IC50 in experiment [1] and in experiment [2] were 385 nM and 20 nM, respectively. The Ratio IC50 in experiment [3] worked out at 19.
For `CC(=O)c1ccc(NC(=O)c2cn(Cc3c(F)cccc3Cl)c3ccc(=O)[nH]c3c2=O)cc1`, the IC50 in experiment [1] came to 161 nM; in experiment [2] it was 18 nM. Besides, the Ratio IC50 in experiment [3] worked out at 6.
On to `O=C(Nc1ccc(C(=O)N2CCOCC2)cc1)c1cn(Cc2c(F)cccc2F)c2ccc(=O)[nH]c2c1=O`, for which the IC50 was 1060 nM in experiment [1] and 188 nM in experiment [2].
For `Cc1ccccc1Cn1cc(C(=O)Nc2ccc(N3CCOCC3)cc2)c(=O)c2[nH]c(=O)ccc21` the same measures were greater than 1000 nM and 266 nM.
Consider `COc1cc(NC(=O)c2cn(Cc3c(F)cccc3Cl)c3ccc(=O)[nH]c3c2=O)cc(OC)c1OC`, for which the concentration for half-maximal inhibition (IC50) in experiment [1] is greater than 1000 nM; in experiment [2], 33 nM.
In the same order, the values of `COc1cc(NC(=O)c2cn(Cc3ccccc3Cl)c3ccc(=O)[nH]c3c2=O)cc(OC)c1OC` are greater than 1000 nM and 178 nM.
For `O=C(Nc1ccc(C(F)(F)F)cc1)c1cn(Cc2c(F)cccc2F)c2ccc(=O)[nH]c2c1=O` the same measures were greater than 1000 nM and 300 nM.
In the case of `O=C(Nc1ccc(OC(F)F)cc1)c1cn(Cc2c(F)cccc2F)c2ccc(=O)[nH]c2c1=O`, the IC50 in experiment [1] was 568 nM; in experiment [2] it was 71 nM.
For `O=C(Nc1ccc(F)cc1)c1cn(Cc2c(F)cccc2F)c2ccc(=O)[nH]c2c1=O` the same measures were greater than 1000 nM and 179 nM.
For `COc1ccc2c(n1)c(=O)c(C(=O)Nc1ccc(N3CCOCC3)cc1)cn2Cc1c(F)cccc1F` the same measures were greater than 5000 nM and greater than 5000 nM.
As to `O=C(Nc1ccc(N2CCCCC2)cc1)c1cn(Cc2c(F)cccc2F)c2ccc(=O)[nH]c2c1=O`, the IC50 in experiment [1] is greater than 1000 nM; in experiment [2], 124 nM.
For `O=C(Nc1ccc(N2CCOCC2)cc1)c1cn(Cc2ccc(OC(F)(F)F)cc2)c2ccc(=O)[nH]c2c1=O` the same measures were greater than 1000 nM and greater than 1000 nM.
In the same order, the values of `O=C(Nc1ccccc1)c1cn(Cc2c(F)cccc2F)c2ccc(=O)[nH]c2c1=O` are 1330 nM and 94 nM.
In the same order, the values of `COc1cc(NC(=O)c2cn(Cc3ccccc3Br)c3ccc(=O)[nH]c3c2=O)cc(OC)c1OC` are greater than 1000 nM and greater than 1000 nM.
Consider `CNC(=O)c1ccc(NC(=O)c2cn(Cc3c(F)cccc3F)c3ccc(=O)[nH]c3c2=O)cc1`, for which the figures for the IC50 in experiment [1] and in experiment [2] were 560 nM and 29 nM, respectively.
In the case of `O=C(Nc1ccc(N2CCOCC2)cc1)c1cn(Cc2c(F)cccc2F)c2cccnc2c1=O`, the IC50 in experiment [1] came to 379 nM; in experiment [2], 823 nM.
For `O=C(Nc1ccc(N2CCOCC2)cc1)c1cn(Cc2ccccc2Cl)c2ccc(=O)[nH]c2c1=O` the same measures were greater than 1000 nM and 767 nM.
In the same order, the values of `O=C(Nc1ccc(N2CCOCC2)cc1)c1cn(Cc2ccc(F)cc2)c2ccc(=O)[nH]c2c1=O` are greater than 5000 nM and 2380 nM.
In the same order, the values of `O=C(Nc1ccc(N2CCOCC2)cc1)c1cn(Cc2ccccc2C(F)(F)F)c2ccc(=O)[nH]c2c1=O` are greater than 1000 nM and greater than 1000 nM.
As for `N#Cc1ccc(NC(=O)c2cn(Cc3c(F)cccc3F)c3ccc(=O)[nH]c3c2=O)cc1`, the half-maximal inhibitory concentration (IC50) in experiment [1] was greater than 1000 nM; in experiment [2], 96 nM.
For `NC(=O)c1ccc(NC(=O)c2cn(Cc3c(F)cccc3F)c3ccc(=O)[nH]c3c2=O)cc1` the same measures were 201 nM and 49 nM.
In the same order, the values of `O=C(Nc1ccc(N2CCOCC2)cc1)c1cn(Cc2ccccc2)c2ccc(=O)[nH]c2c1=O` are greater than 1000 nM and 712 nM.
In the same order, the values of `O=C(Nc1ccc(N2CCOCC2)cc1)c1cn(Cc2cc(F)cc(F)c2)c2ccc(=O)[nH]c2c1=O` are greater than 1000 nM and greater than 1000 nM.
Turning to `CSc1ccc(NC(=O)c2cn(Cc3c(F)cccc3F)c3ccc(=O)[nH]c3c2=O)cc1`, the IC50 was greater than 1000 nM in experiment [1] and 86 nM in experiment [2].
For `COc1cc(NC(=O)c2cn(Cc3ccccc3F)c3ccc(=O)[nH]c3c2=O)cc(OC)c1OC` the same measures were greater than 1000 nM and 206 nM.
For `O=C(Nc1ccc(O)cc1)c1cn(Cc2c(F)cccc2F)c2ccc(=O)[nH]c2c1=O` the same measures were greater than 1000 nM and 105 nM.
In the same order, the values of `COc1cc(NC(=O)c2cn(Cc3ccc(F)cc3Cl)c3ccc(=O)[nH]c3c2=O)cc(OC)c1OC` are greater than 1000 nM and 192 nM.
For `CNC(=O)c1ccc(NC(=O)c2cn(Cc3c(F)cccc3Cl)c3ccc(=O)[nH]c3c2=O)cc1`, the values for the concentration for half-maximal inhibition (IC50) in experiment [1] and in experiment [2] were 156 nM and 18 nM, respectively.
Take `O=C(NCc1ccncc1)c1ccc(NC(=O)c2cn(Cc3c(F)cccc3F)c3ccc(=O)[nH]c3c2=O)cc1`: the values for the 50% inhibitory concentration (IC50) in experiment [1] and in experiment [2] were 430 nM and 20 nM, respectively.
For `COc1cc(NC(=O)c2cn(Cc3ccccc3)c3ccc(=O)[nH]c3c2=O)cc(OC)c1OC` the same measures were greater than 1000 nM and 686 nM.
For `O=C(Nc1ccc(N2CCOCC2)cc1)c1cn(Cc2c(F)c(F)cc(F)c2F)c2ccc(=O)[nH]c2c1=O` the same measures were 3560 nM and 317 nM.
For `O=C(Nc1ccc(N2CCOCC2)cc1)c1cn(Cc2ccc(F)cc2F)c2ccc(=O)[nH]c2c1=O` the same measures were greater than 1000 nM and greater than 1000 nM.
With `O=C(Nc1ccc(N2CCOCC2)cc1)c1cn(Cc2c(F)cccc2F)c2ccc(=O)[nH]c2c1=O`, the half-maximal inhibitory concentration (IC50) in experiment [1] amounted to 506 nM; in experiment [2], 22 nM.
In the same order, the values of `O=C(Nc1ccc(S(=O)(=O)Nc2nccs2)cc1)c1cn(Cc2c(F)cccc2F)c2ccc(=O)[nH]c2c1=O` are 481 nM and 25 nM.
In the same order, the values of `CCN(CC)c1ccc(NC(=O)c2cn(Cc3c(F)cccc3F)c3ccc(=O)[nH]c3c2=O)cc1` are 442 nM and 46 nM.
In the same order, the values of `N#Cc1cccc(NC(=O)c2cn(Cc3c(F)cccc3F)c3ccc(=O)[nH]c3c2=O)c1` are greater than 1000 nM and 1070 nM.
Regarding `COc1cc(NC(=O)c2cn(Cc3c(F)cccc3F)c3ccc(=O)[nH]c3c2=O)cc(OC)c1`, the IC50 is greater than 1000 nM in experiment [1] and 212 nM in experiment [2].
For `O=C(Nc1ccc(S(=O)(=O)Nc2nccs2)cc1)c1cn(Cc2c(F)cccc2Cl)c2ccc(=O)[nH]c2c1=O` the same measures were 274 nM and 32 nM.
In the same order, the values of `O=C(Nc1ccc(N2CCOCC2)cc1)c1cn(Cc2c(Cl)cccc2Cl)c2ccc(=O)[nH]c2c1=O` are greater than 1000 nM and 165 nM.
`COc1ccc(NC(=O)c2cn(Cc3c(F)cccc3Cl)c3ccc(=O)[nH]c3c2=O)cc1Cl`: the results for the IC50 in experiment [1] and in experiment [2] were greater than 1000 nM and 34 nM, respectively.
In the same order, the values of `CC(=O)c1ccc(NC(=O)c2cn(Cc3c(F)cccc3F)c3ccc(=O)[nH]c3c2=O)cc1` are greater than 1000 nM and 29 nM.
For the compound `COc1ccc(NC(=O)c2cn(Cc3c(F)cccc3F)c3ccc(=O)[nH]c3c2=O)cc1`, the results for the half-inhibitory concentration (IC50) in experiment [1] and in experiment [2] were greater than 1000 nM and 151 nM, respectively.
For `CN(C)c1ccc(NC(=O)c2cn(Cc3c(F)cccc3F)c3ccc(=O)[nH]c3c2=O)cc1` the same measures were 471 nM and 66 nM.
For `CNc1ccc(NC(=O)c2cn(Cc3c(F)cccc3F)c3ccc(=O)[nH]c3c2=O)cc1` the same measures were 994 nM and 82 nM.
Regarding `CC(=O)Nc1ccc(NC(=O)c2cn(Cc3c(F)cccc3F)c3ccc(=O)[nH]c3c2=O)cc1`, the IC50 in experiment [1] is 362 nM; in experiment [2] it was 24 nM.
For `COc1cc(NC(=O)c2cn(Cc3ccc(F)cc3)c3ccc(=O)[nH]c3c2=O)cc(OC)c1OC` the same measures were greater than 1000 nM and 868 nM.
On to `O=C(Nc1c(F)cccc1F)c1cn(Cc2c(F)cccc2F)c2ccc(=O)[nH]c2c1=O`, for which the IC50 in experiment [1] was 219 nM; in experiment [2], greater than 1000 nM.
In the same order, the values of `O=C(O)Cc1ccc(NC(=O)c2cn(Cc3c(F)cccc3F)c3ccc(=O)[nH]c3c2=O)cc1` are greater than 1000 nM and 176 nM.
In the same order, the values of `O=C(O)c1ccc(NC(=O)c2cn(Cc3c(F)cccc3F)c3ccc(=O)[nH]c3c2=O)cc1` are 1520 nM and 200 nM.
For `O=C(Nc1ccc(OC(F)(F)F)cc1)c1cn(Cc2c(F)cccc2F)c2ccc(=O)[nH]c2c1=O` the same measures were greater than 1000 nM and 90 nM.
Turning to `COc1cc(NC(=O)c2cn(Cc3c(Cl)cccc3Cl)c3ccc(=O)[nH]c3c2=O)cc(OC)c1OC`, the half-maximal inhibitory concentration (IC50) in experiment [1] was 979 nM; in experiment [2], 88 nM.
For `CS(=O)(=O)c1ccc(NC(=O)c2cn(Cc3c(F)cccc3F)c3ccc(=O)[nH]c3c2=O)cc1`, the IC50 in experiment [1] is greater than 1000 nM; in experiment [2], 27 nM.
In the same order, the values of `NS(=O)(=O)c1ccc(NC(=O)c2cn(Cc3c(F)cccc3F)c3ccc(=O)[nH]c3c2=O)cc1` are 458 nM and 34 nM.
